Converted amounts (≈) assume the structure as drawn.

This is an account of results in ChEMBL document CHEMBL1142730, “Design of HIV-1 protease inhibitors active on multidrug-resistant virus” (J Med Chem, 2005).

Data set [1] is filed under the species Rattus norvegicus. Nature of the data set: In vitro metabolic stability value after 30 min of incubation with liver microsomes of rat was determined. Conditions: Microsome. The format is functional. In a few lines: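 Compound at 10 µM incubated at 37 °C with dog, human or rat liver microsomes. Residual parent compound quantified directly by LC-MS. Value is percent parent remaining after 30 min.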
On the technique in general: Liver microsomes are vesicles of endoplasmic reticulum, rich in cytochrome P450 enzymes.

The target in data set [2] is T1, Human immunodeficiency virus type 1 protease (Human immunodeficiency virus 1, UniProt Q72874). Put plainly: (§1) Binding affinity against HIV-1 protease. The procedure, abridged: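 Isothermal titration calorimetry by displacement: the protease was pre-titrated with acetylpepstatin (300 µM) as the weaker binder, then the inhibitor (125 or 200 µM in the syringe) was injected to saturation into protease (9–21 µM). Buffer was 10 mM sodium acetate pH 5.0, 2% DMSO, 2 mM TCEP. Heats of dilution were subtracted, and each run was done at least twice.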

A short description of data set [3]: Maximum plasma concentration value in dog was determined at a dosage of 20 mg/kg. The format is ADME, organism-based, Canis lupus familiaris. The arrangement: dose 20 mg/kg. In a few lines:
(§2)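 Oral dosing in dog at 20 mg/kg, coadministered with ritonavir. Compound given as a solution in PEG400 or in 40% w/v hydroxypropyl-β-cyclodextrin with 2% citric acid. Plasma Cmax, Tmax, t1/2 and AUC determined.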

For data set [4], the system named is Caco-2. Put plainly: In vitro increase in apparent permeability from basolateral to apical was determined in Caco-2 (human colon carcinoma) cells. The format is functional, cell-based. The procedure, abridged:
(§3)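 Caco-2 monolayer apparent permeability measured apical-to-basolateral and basolateral-to-apical; reported as Papp in cm/s (×10⁶).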

The nature of data set [5]: Maximum plasma concentration value in wistar rat was determined at a dosage of 20 mg/kg. The format is ADME, organism-based. Also noted: dose 20 mg/kg. The procedure, abridged: (§4)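 Wistar rats, single-dose study at 20 mg/kg, compound formulated in PEG400. Plasma Cmax, Tmax, t1/2 and AUC determined.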
The subject of data set [6] is Human immunodeficiency virus 1. Put plainly: Protease inhibitory activity against HIV-1 GSS004421 mutant strain was determined. The format is functional, organism-based.
In data set [7] the test system is Human immunodeficiency virus 1. Nature of the data set: Protease inhibitory activity against wild type HIV-1 IIIB was determined. The format is functional, organism-based.
The nature of data set [8]: In vivo time to reach maximum plasma concentration value in dog was determined at a dosage of 20 mg/kg. The format is ADME, organism-based, Canis lupus familiaris. Also noted: dose 20 mg/kg. In a few lines: as §2
Data set [9] is described as follows: In vivo area under the concentration time curve value in dog was determined at a dosage of 20 mg/kg. The arrangement: dose 20 mg/kg. The format is ADME, organism-based, Canis lupus familiaris. In a few lines:
as §2

The nature of data set [10]: In vivo half life value in dog was determined at a dosage of 20 mg/kg. The format is ADME, organism-based, Canis lupus familiaris. Also noted: dose 20 mg/kg. In a few lines:
as §2

Data set [11] is described as follows: In vivo area under the concentration time curve value in wistar rat was determined at a dosage of 20 mg/kg. The format is ADME, organism-based. The arrangement: dose 20 mg/kg. In a few lines:
as §4

Data set [12] deals with Human immunodeficiency virus 1. Nature of the data set: Protease inhibitory activity against HIV-1 r13363 mutant strain was determined. The format is functional, organism-based.
In data set [13] the test system is Human immunodeficiency virus 1. Nature of the data set: Protease inhibitory activity against HIV-1 r13034 mutant strain was determined. The format is functional, organism-based.
Data set [14] is described as follows: In vitro solubility at was determined; pH=5. The format is ADME. The procedure, abridged:
(§5)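 Aqueous solubility measured at pH 5 and pH 7, expressed in […].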

Data set [15] relates to Human immunodeficiency virus 1. Nature of the data set: Toxicity value against wild type HIV-1 IIIB was determined. The format is functional. The procedure, abridged: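 MT4 cells (150 000 cells/mL) mock-infected, run in parallel with HIV-infected cultures over an identical compound concentration range. Incubated 3 days at 37 °C, 5% CO₂. Reduced expression of the […] GFP reporter serves as the toxicity marker.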

The nature of data set [16]: In vivo time to reach maximum plasma concentration value in wistar rat was determined at a dosage of 20 mg/kg. The format is ADME, organism-based. The arrangement: dose 20 mg/kg. The procedure, abridged:
as §4

Data set [17] deals with Human immunodeficiency virus 1. Put plainly: Protease inhibitory activity against HIV-1 r13025 mutant strain was determined. The format is functional, organism-based.
The test system of data set [18] is Caco-2. Nature of the data set: In vitro increase in apparent permeability from apical to basolateral was determined in Caco-2 (human colon carcinoma) cells. The format is functional, cell-based. In a few lines: as §3
(In general: Caco-2 cells form a polarised layer with tight junctions and transporters.)

Data set [19] is described as follows: In vitro solubility at was determined; pH=7. The format is ADME. The procedure, abridged: as §5
The nature of data set [20]: In vivo half life value in wistar rat was determined at a dosage of 20 mg/kg. The format is ADME, organism-based. The arrangement: dose 20 mg/kg. The procedure, abridged: as §4
In data set [21] the target is T1, Human immunodeficiency virus type 1 protease. Described as §1. This is another data set of the same source.

Broadly, the Kd is the free concentration of one partner at which half of the binding sites on the other are occupied at equilibrium, for simple one-to-one binding. Low values mean higher affinity, high ones lower affinity. The Cmax is the highest concentration seen after dosing. As a reminder, the Papp is the rate of passage across a membrane or cell layer, normalised by area and donor concentration. In general, pEC50 refers to the negative decadic logarithm of the EC50, by convention in mol/L. Read a high pEC50 as a small EC50. A word on the EC50: it is the concentration giving half of the maximal effect. For orientation: Tmax means the time from dosing to the highest level. What is called AUC is concentration integrated over time. A higher AUC goes with more exposure. The term half-life denotes the time needed for the level to fall by half in the phase considered. In general, solubility refers to how much of the substance goes into solution per volume. Low values mean a poorly soluble substance, high ones a readily soluble substance. Broadly, the pCC50 is the negative decadic logarithm of the CC50, by convention in mol/L. Compound `CNc1nc2ccc(S(=O)(=O)N(CC(C)C)C[C@@H](O)[C@H](Cc3ccccc3)NC(=O)O[C@H]3CO[C@H]4OCC[C@H]43)cc2o1` came in with a Metabolic stability in data set [1] of 70%. The same compound came in with a Kd in data set [2] of 0.9 nM. Moreover, the Cmax came to 986 ng/mL in data set [3] and 927 ng/mL in [5]. Besides, the Papp in data set [4] was 24 ×10⁻⁶ cm/s; in data set [18] it was 17.6 ×10⁻⁶ cm/s. Besides, the pEC50 was found to be 8.07 in data set [6], 7.5 in data set [12], 8.61 in data set [13] and 8.13 in [17]. The response in data set [7] was half-maximal at 2 nM (EC50). Further, the values for the Tmax in data set [8] and in [16] were 2 h and 1.4 h, respectively. Moreover, the AUC in data set [9] turned out to be 2030 ng·h/mL; in data set [11] it was 1200 ng·h/mL. This compound showed a half-life in data set [10] of 0.9 h. Besides, the solubility in data set [14] was 10 µg/mL (≈ 16.6 µM); in data set [19] it was less than 10 µg/mL. Further, the pCC50 in data set [15] is less than 4.49.

Compound `CC(C)CN(C[C@@H](O)[C@H](Cc1ccccc1)NC(=O)O[C@H]1CO[C@H]2OCC[C@H]21)S(=O)(=O)c1ccc2nc(NCCN3CCCC3)sc2c1` displayed a Metabolic stability in data set [1] of 56%. For the same compound, the dissociation constant (Kd) in [2] came to 0.0637 nM. In data set [3], this compound registered a Cmax of 1970 ng/mL. The Papp in data set [4] was 21.7 ×10⁻⁶ cm/s; in data set [18], 3.5 ×10⁻⁶ cm/s. Also, the pEC50 was 7.86 in data set [6], 7.49 in data set [12], 7.91 in [13] and 7.88 in [17]. Also, the midpoint of the response in [7], the EC50, lay at 11 nM. The Tmax in [8] was found to be 0.5 h. In data set [9], this compound displayed an AUC of 6050 ng·h/mL. In data set [10], this compound showed a half-life of 1.66 h. Besides, the results for the solubility in data set [14] and in data set [19] were 90 µg/mL (≈ 128 µM) and less than 10 µg/mL, respectively. In addition, the pCC50 in data set [15] is less than 4.49.

In turn, `CC(C)CN(C[C@@H](O)[C@H](Cc1ccccc1)NC(=O)O[C@H]1CO[C@H]2OCC[C@H]21)S(=O)(=O)c1ccc2nc(N(C)CCCN(C)C)sc2c1` gave a Metabolic stability in [1] of 47%. Also, in data set [3], the highest concentration (Cmax) was 1680 ng/mL. Also, the figures for the Papp in data set [4] and in [18] were 8.5 ×10⁻⁶ cm/s and 2 ×10⁻⁶ cm/s, respectively. Moreover, the pEC50 came to 6.71 in data set [6], 6.08 in [12], 7.32 in data set [13] and 6.95 in [17]. Moreover, the midpoint of the response in [7], the EC50, lay at 14.8 nM. Besides, in [8], the Tmax is 1 h. In [9], this compound gave an AUC of 6590 ng·h/mL. In data set [10], this compound had a half-life of 2.9 h. Further, the solubility in data set [14] amounted to 1640 µg/mL (≈ 2330 µM); in data set [19], 1180 µg/mL (≈ 1680 µM). The compound also registered a pCC50 in [15] of 4.68.

In [1], `CC(C)CN(C[C@@H](O)[C@H](Cc1ccccc1)NC(=O)O[C@H]1CO[C@H]2OCC[C@H]21)S(=O)(=O)c1ccc2nc(N)oc2c1` yielded a Metabolic stability of 90%. The Papp in data set [4] was determined as 23.8 ×10⁻⁶ cm/s; in [18] it was 3.8 ×10⁻⁶ cm/s. This compound showed a Cmax in [5] of 260 ng/mL. Further, the pEC50 in [6] is 8.06; in data set [12] it was 7.6; in [13] it was 8.19; in [17] it was 8.21. Moreover, the concentration for a half-maximal effect (EC50) in data set [7] is 11.7 nM. Also, the half-life in data set [20] was 1.6 h. The AUC in data set [11] amounted to 448 ng·h/mL. In [15], this compound showed a negative logarithm of the CC50 (pCC50) of less than 4.49. Further, the Tmax in data set [16] was 1 h.

In data set [21], `CC(C)CN(CC(O)C(Cc1ccccc1)NC(=O)OC1CCOC1)S(=O)(=O)c1ccc(N)cc1` (centres undefined) had a Kd of 0.4 nM.
